Laboratory results reported in ChEMBL document CHEMBL1811870, “Synthesis, gp120 binding and anti-HIV activity of fatty acid esters of 1,1-linked disaccharides” (Bioorg Med Chem, 2011).
pIC50: −log10 of the molar value. Active and inactive are the calls of the source. The calls are words filed in the database; no cut-off is given here.

Tests used:
[1] = Critical micelle concentration of the compound; assay type: physicochemical
Summary of the method: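 Glycolipid stocks in hexane:chloroform:ethanol (11:5:4) were injected 1:1000 into water, with surface tension recorded continuously on a microtensiometer. CMC was taken as the concentration above which surface tension no longer fell. Measured in triplicate.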

[2] = Cytotoxicity against human TZM-bl cells up to 200 uM after 24 hrs by MTS assay; assay type: cell-based
Summary of the method: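 TZM-bl cells were seeded and left overnight, then exposed to serial dilutions starting at 200 μM for 24 h. MTS dye reduction was read as OD at 490 nm and normalized to cells in medium only.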

[3] = system: Human immunodeficiency virus 1; experiment: Binding affinity to HIV1 3B R15K V3 loop of gp-120 using monomolecular film after 2 to 3 hrs by microtensiometer analysis
Summary of the method: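 Glycolipid monolayers spread from hexane-chloroform-ethanol onto a pure water subphase at various initial surface pressures, with 5 min allowed for solvent evaporation, at 20°C ± 1°C. Critical pressure of insertion extrapolated to zero Δπ; surface pressure accuracy ± 0.25 mN/m.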

[4] = system: Human immunodeficiency virus; experiment: Antiviral activity against HIV NL-Lai infected in human TZM-bl cells assessed as inhibition of viral infection after 24 hrs by luciferase assay; assay type: functional, organism-based; settings: Human immunodeficiency virus 1, NL-Lai
Summary of the method: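 TZM-bl cells (2×10^4/well) adhered overnight, then infected with X4 NL-Lai virus (from 293T transfection, titered on TZM-bl) with 20 μg/mL DEAE dextran and serial dilutions of compound. Luciferase read 24 h post infection and normalized to virus-only wells. IC50 taken from curve fit of data pooled from at least three independent experiments.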

[5] = system: Human immunodeficiency virus; experiment: Antiviral activity against HIV NL-Lai infected in human TZM-bl cells assessed as inhibition of viral infection at 100 uM treated before viral infection measured after 24 hrs by luciferase assay; assay type: functional, organism-based
Summary of the method: (§1)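 TZM-bl cells infected with NL-Lai (X4) virus. Compounds at 100 μM were given either before infection or 4 h after infection. In the post-infection arm, unbound virus was washed off with PBS and fresh medium containing compound was added. T20 and AMD3100 controls were used at 2 μM. Luciferase was read 24 h later. Mean ± SD of triplicates.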

[6] = system: Human immunodeficiency virus; experiment: Antiviral activity against HIV NL-Lai infected in human TZM-bl cells assessed as inhibition of viral infection at 100 uM treated 4 hrs after viral infection measured after 24 hrs by luciferase assay; assay type: functional, organism-based; summary of the method: as §1

SMILES	CMC [1]	Activity [2]	CPI [3]	pIC50 [4]	inhibition [5]	inhibition [6]
CCCCCCCCCCCCCCCC(=O)OC[C@H]1O[C@H](O[C@@H]2O[C@H](CO)[C@H](O)[C@H](O)[C@H]2O)[C@@H](O)[C@@H](O)[C@@H]1O	9.8 µM	Non-toxic	18 mN/meter	< 4.00	–	–
CCCCCCCCCCCCCCCC(=O)OC[C@H]1O[C@H](O[C@@H]2O[C@H](CO)[C@H](O)[C@H](O)[C@H]2O)[C@@H](O)[C@@H](O)[C@@H]1OC(=O)CCCCCCCCCCCCCCC	–	Non-toxic	18 mN/meter	< 4.00	–	–
CCCCCCCCCCCCC/C=C/[C@@H](O)[C@H](CO[C@@H]1O[C@H](CO)[C@H](O)[C@H](O)[C@H]1O)NC(=O)C(O)CCCCCCCCCCCCCCCCCCCCCC (some centres undefined)	–	Non-toxic	22 mN/meter	–	–	–
CCCCCCCCCCCCCCCC(=O)OC[C@H]1O[C@H](O[C@H]2O[C@H](CO)[C@H](O)[C@H](O)[C@H]2O)[C@@H](O)[C@@H](O)[C@@H]1O	–	Non-toxic	–	4.32	Active	inactive
CCCCCCCCCCCCCCCC(=O)OC[C@H]1O[C@H](O[C@@H]2O[C@H](CO)[C@@H](O)[C@H](O)[C@H]2O)[C@@H](O)[C@@H](O)[C@@H]1O	10 µM	Non-toxic	18 mN/meter	4.28	Active	inactive
CCCCCCCCCCCCCCCC(=O)OC[C@H]1O[C@H](OC)[C@@H](O)[C@@H](O)[C@@H]1OC(=O)CCCCCCCCCCCCCCC	–	Non-toxic	18 mN/meter	< 4.00	–	–
CCCCCCCCCCCC(=O)OCC(O)CO (centres undefined) [GLYCEROL MONOLAURATE]	–	–	–	< 4.00	–	–
c1cc(CN2CCCNCCNCCCNCC2)ccc1CN1CCCNCCNCCCNCC1	–	–	–	–	Active	inactive
CCCCCCCCCCCCCCCCO[C@@H]1O[C@H](CO)C(O)[C@H](O)[C@H]1O (single isomer, unassigned)	–	Non-toxic	–	4.36	Active	inactive
CCCCCCCCCCCCCCCC(=O)OC[C@H]1O[C@H](OC)[C@@H](O)[C@@H](O)[C@@H]1O	13 µM	Non-toxic	18 mN/meter	< 4.00	–	–
CCCCCCCCCCCCCCCC(=O)O[C@@H]1[C@H](O)[C@@H](O[C@@H]2O[C@H](CO)[C@H](O)[C@H](O)[C@H]2O)O[C@H](CO)[C@H]1O	12 µM	Non-toxic	18 mN/meter	4.12	Active	inactive
